The test system of series [1] is Trypanosoma cruzi. As to the kind of experiment: Growth inhibition of Trypanosoma cruzi epimastigotes after 72 hrs by Alamar blue assay. In kind it is functional, organism-based. (In general: The colour change of resazurin is a common sign of viable cells or microbes.)
The subject of series [2] is Leishmania donovani. The series is described as follows: Growth inhibition of Leishmania donovani promastigotes after 72 hrs by Alamar blue assay. In kind it is functional, organism-based. In outline:
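Parasites exposed to drug for 72 h; growth read as optical density at 600 nm against drug-free control cultures. Six drug concentrations per run, 2–5 independent runs; mean inhibition plotted against concentration, IC50 and IC90 by linear regression, reported in micromolar with standard errors of the means.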

Series [3] relates to Trypanosoma brucei rhodesiense. As to the kind of experiment: Growth inhibition of Trypanosoma brucei rhodesiense trypomastigotes after 72 hrs by Alamar blue assay. In kind it is functional, organism-based.
A short description of series [4]: Growth inhibition of human U937 cells at 3 mM. In kind it is cell-based, U-937.
The subject of series [5] is Leishmania major. As to the kind of experiment: Antiparasitic activity against Leishmania major promastigotes assessed as parasite killing at 750 nM. In kind it is functional.
Series [6] deals with Leishmania major. The series is described as follows: Antiparasitic activity against Leishmania major amastigotes in macrophage assessed as parasite killing at 3 to 30 uM. In kind it is functional.
Series [7] relates to Leishmania infantum. The series is described as follows: Antiparasitic activity against Leishmania infantum promastigotes assessed as parasite killing at 1.4 to 382.9 uM. In kind it is functional.
Series [8] deals with Trypanosoma cruzi. The series is described as follows: Inhibition of ATPase in Trypanosoma cruzi at 1 uM in presence of calcium. More on the design: scale not given: the % may be the effect or the level left. In outline:
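T. cruzi membranes were isolated by a protocol adapted from Leishmania. It was started with 2 mM ATP, and released inorganic phosphate was measured colorimetrically.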

Series [9] has as its system Leishmania donovani. As to the kind of experiment: Antiparasitic activity against Leishmania donovani in hamster assessed as reduction of liver parasite burden at 25 mg/kg, po. In kind it is functional. More on the design: scale not given: the % may be the effect or the level left.
For series [10], the system named is Leishmania donovani. The series is described as follows: Antiparasitic activity against Leishmania donovani in hamster assessed as reduction of spleen parasite burden at 50 mg/kg, po. In kind it is functional. More on the design: scale not given: the % may be the effect or the level left.
The test system of series [11] is Leishmania donovani. The series is described as follows: Antiparasitic activity against Leishmania donovani in hamster assessed as reduction of liver parasite burden at 50 mg/kg, po. More on the design: scale not given: the % may be the effect or the level left. In kind it is functional.
The subject of series [12] is Leishmania donovani. As to the kind of experiment: Antiparasitic activity against Leishmania donovani in hamster assessed as reduction of spleen parasite burden at 25 mg/kg, po. More on the design: scale not given: the % may be the effect or the level left. In kind it is functional.

Bounds are passed on as bounds.

The term IC50 denotes the midpoint of a concentration-inhibition curve. One may read the IC90 as the concentration at which the effect reaches the 90% level. `C[C@@H]1O[C@@H](O[C@H]2C[C@@H](O)[C@]3(CO)[C@H]4[C@H](O)C[C@]5(C)[C@@H](C6=CC(=O)OC6)CC[C@]5(O)[C@@H]4CC[C@]3(O)C2)[C@H](O)[C@H](O)[C@H]1O` [OUABAIN]: the half-maximal inhibitory concentration (IC50) in [1], in [2] and in series [3] was over 450 µM in each case. Further, the IC90 is 953 µM in series [1] and 1180 µM in series [3].
In the case of `N=C(N)c1ccc(OCCCCCOc2ccc(C(=N)N)cc2)cc1` [PENTAMIDINE], the IC50 in series [1] was determined as 1.1 µM; in [2] it was 1 µM; in [3], 1.2 µM. Further, the IC90 in series [1] turned out to be 4.4 µM; in [3], 3.7 µM.
The like results for `COc1ccc2[nH]c([S+]([O-])Cc3ncc(C)c(OC)c3C)nc2c1` (centres undefined) [OMEPRAZOLE] were, in that order, 178 µM, 340 µM, 177 µM, 526 µM and 509 µM.
A word on the inhibition: it is how much of the control response was suppressed. In turn, `C[C@@H]1CC[C@H]2[C@@H](C)C(=O)O[C@@H]3O[C@@]4(C)CC[C@@H]1[C@]32OO4` [ARTEMISININ] returned an inhibition at 3000 µM in series [4] of under 5%. Besides, the Activity was determined as 50% in series [5], 50% in series [6], 50% in [7] and 24.9% in series [8]. The IC50 in series [1] was 13.4 µM; in series [2], 30.8 µM; in [3], 20.4 µM. Besides, the IC90 is 46.5 µM in series [1] and 49.1 µM in [3].
For the molecule `C[C@H]1[C@@H](O)O[C@@H]2O[C@@]3(C)CC[C@H]4[C@H](C)CC[C@@H]1[C@@]24OO3` [ARTENIMOL], the Activity in [9], in [10], in series [11] and in series [12] was 75% in each case. Also, the IC50 in series [1] worked out at 12.8 µM; in series [3], 24.6 µM. Moreover, the IC90 in series [1] turned out to be 49.2 µM; in series [3] it was 49.6 µM.
For `C[C@@H]1[C@H](O)[C@@H](C)/C=C/C=C/C=C/C=C/C=C/C=C/C=C/[C@H](O[C@@H]2O[C@H](C)[C@@H](O)[C@H](N)[C@@H]2O)C[C@@H]2O[C@](O)(C[C@@H](O)C[C@@H](O)[C@H](O)CC[C@@H](O)C[C@@H](O)CC(=O)O[C@H]1C)C[C@H](O)[C@H]2C(=O)O` [AMPHOTERICIN B], the results for the IC50 in series [1], in [2] and in series [3] were 6.5 µM, 2.8 µM and 2.8 µM, respectively. The IC90 in [1] is 19.6 µM; in series [3], 11.9 µM.
For `C/C=C(/C)C(=O)O[C@H]1C(C)=C2[C@H]([C@@H]1OC(=O)CCCCCCC)[C@@](C)(OC(C)=O)C[C@H](OC(=O)CCC)[C@@]1(O)[C@H]2OC(=O)[C@@]1(C)O` [THAPSIGARGIN], the IC50 in [1] amounted to 33.9 µM; in series [2], 28.1 µM; in [3], 30.1 µM. Also, the figures for the IC90 in series [1] and in [3] were 78.1 µM and 71.9 µM, respectively. In addition, the Activity in series [8] turned out to be 25.8%.
For the molecule `C[C@H]1[C@H](N2CCS(=O)(=O)CC2)O[C@@H]2O[C@@]3(C)CC[C@H]4[C@H](C)CC[C@@H]1[C@@]24OO3` [ARTEMIFONE], the IC50 was found to be 23.3 µM in series [1], 12.9 µM in [2] and 22.5 µM in series [3]. For the same molecule, the IC90 turned out to be 50.5 µM in [1] and 44.8 µM in series [3].

Values taken from ChEMBL document CHEMBL1145491, “Artemisinins inhibit Trypanosoma cruzi and Trypanosoma brucei rhodesiense in vitro growth” (Antimicrob Agents Chemother, 2007).
